Measurements taken from ChEMBL document CHEMBL1212901, “Dimethylaminopyridine derivatives of lupane triterpenoids are potent disruptors of mitochondrial structure and function” (2010).
Active and inactive are the calls of the source. The rule behind the calls is not given here.

Columns and labels:
[1] = tested on: WM3211; test: Induction of apoptosis in human WM3211 cells assessed as mitochondrial depolarization upto 4 ug/ml by flow cytometry; type: functional, cell-based
Method in brief: (§1)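 Cells suspended at 30,000 cells/ml in culture medium and exposed to compound at the single top test concentration for 5 h. TMRM added to 100 nM final for a further 60 min, then analysed by flow cytometry without medium replacement. Fluorescence given as percent of the DMSO vehicle control for each line. Mean of three independent experiments, SEM.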

[2] = tested on: WM793; test: Induction of apoptosis in human WM793 cells assessed as reduction in mitochondrial polarization upto 4 ug/ml by flow cytometry; type: functional, cell-based; method in brief: as §1
[3] = tested on: WM3211; test: Induction of apoptosis in human WM3211 cells assessed as mitochondrial fragmentation upto 4 ug/ml by flow cytometry; type: functional, cell-based
[4] = tested on: WM793; test: Induction of apoptosis in human WM793 cells assessed as mitochondrial fragmentation upto 4 ug/ml by flow cytometry; type: functional, cell-based
[5] = tested on: WM793; test: Induction of apoptosis in human WM793 cells assessed as change in fluorescence intensity using TMRM labeling by flow cytometry; type: functional, cell-based; method in brief: as §1
[6] = Antiproliferative activity against human WM3211 cells after 3 days by SRB assay; type: functional; settings: read-out: ED50 (the source's name)
Method in brief: (§2)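 WM3211 or WM793 melanoma cells in high-glucose DMEM with 8% Fetal Clone III, 3.5% horse serum and 5 mM Glutamax. Seeded at 20,000 cells/ml and rested 24 h. Serial 1:1 dilutions from 2 mg/ml DMSO stocks, incubated 72 h. Vehicle 0.2% DMSO. Cells fixed and stained with 0.5% SRB, dye eluted in Tris pH 10, A540 read. ED50 is the 50%-of-vehicle value taken from mean curves of three independent experiments.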

[7] = Antiproliferative activity against human WM793 cells after 3 days by SRB assay; type: functional; settings: read-out: ED50 (the source's name); method in brief: as §2
[8] = tested on: WM3211; test: Induction of apoptosis in human WM3211 cells assessed as change in mitochondrial morphology upto 4 ug/ml by flow cytometry; type: functional, cell-based
[9] = tested on: WM3211; test: Induction of apoptosis in human WM3211 cells assessed as change in fluorescence intensity using TMRM labeling by flow cytometry; type: functional, cell-based; method in brief: as §1
[10] = Antiproliferative activity against human WM3211 cells at 4 ug/ml after 3 days by SRB assay; type: functional
Method in brief: (§3)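 SRB proliferation in WM3211 or WM793 cells at the top concentration of the dilution series, after three days of exposure. Cells seeded at 20,000 cells/ml, with compound added after 24 h recovery. Vehicle control 0.2% DMSO. Growth read as A540 of Tris-eluted SRB and expressed as percent of vehicle control.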

[11] = Antiproliferative activity against human WM793 cells at 4 ug/ml after 3 days by SRB assay; type: functional; method in brief: as §3
[12] = tested on: WM793; test: Induction of apoptosis in human WM793 cells assessed as vacuolization upto 4 ug/ml by flow cytometry; type: functional, cell-based

SMILES | Activity [1] | Activity [2] | Activity [5] | EC50 ([6]; Homo sapiens, WM3211, 72 h) | EC50 ([7]; Homo sapiens, WM793, 72 h) | Activity [8] | Activity [9] | other results
C=C(C)[C@@H]1CC[C@]2(COC(=O)CC[n+]3ccc(N(C)C)cc3)CC[C@]3(C)[C@H](CC[C@@H]4[C@@]5(C)CC[C@H](OC(=O)CC[n+]6ccc(N(C)C)cc6)C(C)(C)[C@@H]5CC[C@]43C)[C@@H]12 | Active | Active | Active | 600 nM | 800 nM | – | – | Activity [3]: Active; Activity [4]: Active
C=C(C)[C@@H]1CC[C@]2(CO)CC[C@]3(C)[C@H](CC[C@@H]4[C@@]5(C)CC[C@H](OC(=O)C[n+]6ccc(N(C)C)cc6)C(C)(C)[C@@H]5CC[C@]43C)[C@@H]12 [listing 1 of 3 here] | – | – | – | – | – | – | – | EC50 [6]: 300 nM; EC50 [7]: 1900 nM
C=C(C)[C@@H]1CC[C@]2(COC(=O)CCC[n+]3ccc(N(C)C)cc3)CC[C@]3(C)[C@H](CC[C@@H]4[C@@]5(C)CC[C@H](OC(=O)CCC[n+]6ccc(N(C)C)cc6)C(C)(C)[C@@H]5CC[C@]43C)[C@@H]12 | Active | Active | – | 700 nM | 1300 nM | Active | Active | –
C=C(C[n+]1ccc(N(C)C)cc1)[C@@H]1CC[C@]2(COC(=O)C(C)[n+]3ccc(N(C)C)cc3)CC[C@]3(C)[C@H](CC[C@@H]4[C@@]5(C)CC[C@H](OC(=O)C(C)[n+]6ccc(N(C)C)cc6)C(C)(C)[C@@H]5CC[C@]43C)[C@@H]12 (stereo partly drawn) [listing 1 of 3 here] | – | – | – | > 3500 nM | > 3500 nM | – | – | –
C=C(C)[C@@H]1CC[C@]2(COC(=O)C(C)[n+]3ccc(N(C)C)cc3)CC[C@]3(C)[C@H](CC[C@@H]4[C@@]5(C)CC[C@H](OC(=O)C(C)[n+]6ccc(N(C)C)cc6)C(C)(C)[C@@H]5CC[C@]43C)[C@@H]12 (stereo partly drawn) | Active | Active | Active | 500 nM | 500 nM | – | – | Activity [3]: Active; Activity [4]: Active
C=C(C[n+]1ccc(N(C)C)cc1)[C@@H]1CC[C@]2(C(=O)O)CC[C@]3(C)[C@H](CC[C@@H]4[C@@]5(C)CC[C@H](OC(=O)C[n+]6ccc(N(C)C)cc6)C(C)(C)[C@@H]5CC[C@]43C)[C@@H]12 [listing 1 of 3 here] | inactive | – | Active | – | – | inactive | Active | –
C=C(C)[C@@H]1CC[C@]2(COC(=O)C[n+]3ccc(N(C)C)cc3)CC[C@]3(C)[C@H](CC[C@@H]4[C@@]5(C)CC[C@H](OC(=O)C[n+]6ccc(N(C)C)cc6)C(C)(C)[C@@H]5CC[C@]43C)[C@@H]12 [listing 1 of 3 here] | – | – | – | 400 nM | 400 nM | – | – | –
C=C(C)[C@@H]1CC[C@]2(COC(=O)C[n+]3ccc(N(C)C)cc3)CC[C@]3(C)[C@H](CC[C@@H]4[C@@]5(C)CC[C@H](OC(=O)C[n+]6ccc(N(C)C)cc6)C(C)(C)[C@@H]5CC[C@]43C)[C@@H]12 [listing 2 of 3 here] | – | – | – | – | – | – | – | EC50 [6]: 500 nM; EC50 [7]: 500 nM
C=C(C)[C@@H]1CC[C@]2(COC(=O)C[n+]3ccc(N(C)C)cc3)CC[C@]3(C)[C@H](CC[C@@H]4[C@@]5(C)CC[C@H](OC(=O)C[n+]6ccc(N(C)C)cc6)C(C)(C)[C@@H]5CC[C@]43C)[C@@H]12 [listing 3 of 3 here] | Active | Active | Active | – | – | – | – | Activity [3]: Active; Activity [4]: Active
C=C(C)[C@@H]1CC[C@]2(CO)CC[C@]3(C)[C@H](CC[C@@H]4[C@@]5(C)CC[C@H](OC(=O)C[n+]6ccc(N(C)C)cc6)C(C)(C)[C@@H]5CC[C@]43C)[C@@H]12 [listing 2 of 3 here] | – | – | – | 600 nM | 2500 nM | – | – | –
C=C(C[n+]1ccc(N(C)C)cc1)[C@@H]1CC[C@]2(COC(=O)C(C)[n+]3ccc(N(C)C)cc3)CC[C@]3(C)[C@H](CC[C@@H]4[C@@]5(C)CC[C@H](OC(=O)C(C)[n+]6ccc(N(C)C)cc6)C(C)(C)[C@@H]5CC[C@]43C)[C@@H]12 (stereo partly drawn) [listing 2 of 3 here] | – | – | – | – | – | – | – | EC50 [6]: > 3800 nM; EC50 [7]: > 3800 nM
C=C(C)[C@@H]1CC[C@]2(COC(=O)C(C)[n+]3ccc(N(C)C)cc3)CC[C@]3(C)[C@H](CC[C@@H]4[C@@]5(C)CC[C@H](O)C(C)(C)[C@@H]5CC[C@]43C)[C@@H]12 (stereo partly drawn) | Active | – | – | 800 nM | 2600 nM | Active | Active | –
C=C(C)[C@@H]1CC[C@]2(C(=O)O)CC[C@]3(C)[C@H](CC[C@@H]4[C@@]5(C)CC[C@H](OC(=O)C[n+]6ccc(N(C)C)cc6)C(C)(C)[C@@H]5CC[C@]43C)[C@@H]12.[Br-] | – | – | Active | 2600 nM | 5700 nM | Active | Active | Activity [10]: 40%; Activity [11]: 40%
C=C(C)[C@@H]1CC[C@]2(CO)CC[C@]3(C)[C@H](CC[C@@H]4[C@@]5(C)CC[C@H](OC(=O)C[n+]6ccc(N(C)C)cc6)C(C)(C)[C@@H]5CC[C@]43C)[C@@H]12 [listing 3 of 3 here] | Active | Active | – | – | – | Active | – | Activity [12]: Active
C=C(C[n+]1ccc(N(C)C)cc1)[C@@H]1CC[C@]2(C(=O)O)CC[C@]3(C)[C@H](CC[C@@H]4[C@@]5(C)CC[C@H](OC(=O)C[n+]6ccc(N(C)C)cc6)C(C)(C)[C@@H]5CC[C@]43C)[C@@H]12 [listing 2 of 3 here] | – | – | – | – | – | – | – | EC50 [6]: > 4700 nM; EC50 [7]: > 4700 nM
C=C(C[n+]1ccc(N(C)C)cc1)[C@@H]1CC[C@]2(COC(=O)C(C)[n+]3ccc(N(C)C)cc3)CC[C@]3(C)[C@H](CC[C@@H]4[C@@]5(C)CC[C@H](OC(=O)C(C)[n+]6ccc(N(C)C)cc6)C(C)(C)[C@@H]5CC[C@]43C)[C@@H]12 (stereo partly drawn) [listing 3 of 3 here] | inactive | – | Active | – | – | inactive | Active | –
C=C(C[n+]1ccc(N(C)C)cc1)[C@@H]1CC[C@]2(C(=O)O)CC[C@]3(C)[C@H](CC[C@@H]4[C@@]5(C)CC[C@H](O)C(C)(C)[C@@H]5CC[C@]43C)[C@@H]12 | inactive | – | Active | > 6100 nM | > 6100 nM | inactive | Active | –
C=C(C)[C@@H]1CC[C@]2(COC(=O)C(CC)[n+]3ccc(N(C)C)cc3)CC[C@]3(C)[C@H](CC[C@@H]4[C@@]5(C)CC[C@H](OC(=O)C(CC)[n+]6ccc(N(C)C)cc6)C(C)(C)[C@@H]5CC[C@]43C)[C@@H]12 (stereo partly drawn) | Active | Active | Active | 300 nM | 500 nM | – | – | Activity [3]: Active; Activity [4]: Active
C=C(C[n+]1ccc(N(C)C)cc1)[C@@H]1CC[C@]2(C(=O)O)CC[C@]3(C)[C@H](CC[C@@H]4[C@@]5(C)CC[C@H](OC(=O)C[n+]6ccc(N(C)C)cc6)C(C)(C)[C@@H]5CC[C@]43C)[C@@H]12 [listing 3 of 3 here] | – | – | – | > 4400 nM | > 4400 nM | – | – | –
